Measured values collected from several papers.
Protocols differ between the studies behind these lines.
Organism: Staphylococcus aureus
Effect on: microbial growth

SMILES	method	strain	time	notes	MIC
COC(=O)c1cc(-c2cccc(NC(=S)Nc3cc(C(F)(F)F)cc(C(F)(F)F)c3)c2)on1	broth dilution	ATCC29213	–	–	8 to 16 µg/mL
N#CC(C#N)=Cc1ccc(O)c(O)c1	–	NCTC8325	–	–	> 30 µM
O=[N+]([O-])c1ccc(/C=N/Nc2nc(Nc3ccccc3)nc(Nc3ccccc3)n2)o1	–	ATCC43300	–	–	2.4 µM
O=[N+]([O-])c1ccc(-c2nc3cccc(O)c3[nH]2)o1	broth dilution	ATCC700699 MRSA	–	drug-resistant strain	2 µg/mL
CNC(=O)c1cc(Sc2ccc(NC(=S)Nc3ccc(Cl)c(C(F)(F)F)c3)cc2)ccn1	–	NCTC8325	–	–	3 µM
CN[C@H](CC(C)C)C(=O)N[C@H]1C(=O)N[C@@H](CC(N)=O)C(=O)N[C@H]2C(=O)N[C@H]3C(=O)N[C@H](C(=O)N[C@H](C(=O)O)c4cc(O)cc(O)c4-c4cc3ccc4O)[C@H](O)c3ccc(c(Cl)c3)Oc3cc2cc(c3O[C@@H]2O[C@H](CO)[C@@H](O)[C@H](O)[C@H]2O[C@H]2C[C@](C)(N)[C@H](O)[C@H](C)O2)Oc2ccc(cc2Cl)[C@H]1O	broth dilution	ATCC29213	–	–	1 µg/mL
C/C(=C\C(=O)OCCCCCCCCC(=O)O)C[C@@H]1OC[C@H](C[C@@H]2O[C@H]2[C@@H](C)[C@H](C)O)[C@@H](O)[C@H]1O	–	MRSA	–	drug-resistant strain	0.5 µM
CN[C@H](CC(C)C)C(=O)N[C@H]1C(=O)N[C@@H](CC(N)=O)C(=O)N[C@H]2C(=O)N[C@H]3C(=O)N[C@H](C(=O)N[C@H](C(=O)O)c4cc(O)cc(O)c4-c4cc3ccc4O)[C@H](O)c3ccc(c(Cl)c3)Oc3cc2cc(c3O[C@@H]2O[C@H](CO)[C@@H](O)[C@H](O)[C@H]2O[C@H]2C[C@](C)(N)[C@H](O)[C@H](C)O2)Oc2ccc(cc2Cl)[C@H]1O	–	147	–	clinical isolate	0.59 µM
O=C(N[C@H](CO)[C@H](O)c1ccc([N+](=O)[O-])cc1)C(Cl)Cl	–	USA300	–	–	4 µg/mL
Oc1cccc(-c2nc3ccccc3[nH]2)c1	broth dilution	ATCC43300 MRSA	–	drug-resistant strain	128 µg/mL
COC(=O)c1cc(-c2cccc(NC(=O)Nc3ccc(C)c(Cl)c3)c2)on1	broth dilution	ATCC29213	–	–	> 64 µg/mL
CC1C(=NOCc2cc(-c3ccc(Cl)cc3)no2)CC(c2ccccc2)OC1c1ccccc1 (stereo not drawn)	broth dilution	MTCC96	24 h	–	25 µg/mL
Cc1ccc2[nH]c3c(c2c1)CCCC3NCCc1ccc(Br)cc1 (stereo not drawn)	broth dilution	ATCC29213	–	–	4 µg/mL
COC(=O)c1cc(-c2cccc(NC(=S)Nc3ccc([N+](=O)[O-])cc3)c2)on1	broth dilution	ATCC29213	–	–	> 64 µg/mL
CCC(CC)c1cc(CCN2CCCN(Cc3ccc(C(F)(F)F)cc3)CC2)nc(-c2ccncc2)n1	–	ATCCBAA41	–	drug-resistant strain, clinical isolate	6 µg/mL
CCCCCCCC(=O)NP(=O)(O)O	–	ATCC33591 MRSA	–	drug-resistant strain	> 200 µg/mL
Clc1ccc(Cn2c(-c3ccc(Cl)cc3)nc3ccccc32)cc1	broth dilution	ATCC43300 MRSA	–	drug-resistant strain	16 µg/mL
CN[C@@H]1[C@H](O)[C@H](NC)[C@H]2O[C@@]3(O)C(=O)C[C@@H](C)O[C@H]3O[C@@H]2[C@H]1O	broth dilution	8325	–	–	25 µg/mL
COC(=O)c1cc(-c2cccc(NC(=O)Nc3ccccc3C)c2)on1	broth dilution	ATCC29213	–	–	> 64 µg/mL
CC1(C)S[C@@H]2[C@H](NC(=O)[C@H](N)c3ccccc3)C(=O)N2[C@H]1C(=O)O	–	USA300	–	–	64 µg/mL
Cc1ccccc1-n1c(Cn2cnc3c(N)ncnc32)nc2cccc(C)c2c1=O	–	NCTC8325	–	–	> 30 µM
CN[C@H](CC(C)C)C(=O)N[C@H]1C(=O)N[C@@H](CC(N)=O)C(=O)N[C@H]2C(=O)N[C@H]3C(=O)N[C@H](C(=O)N[C@H](C(=O)O)c4cc(O)cc(O)c4-c4cc3ccc4O)[C@H](O)c3ccc(c(Cl)c3)Oc3cc2cc(c3O[C@@H]2O[C@H](CO)[C@@H](O)[C@H](O)[C@H]2O[C@H]2C[C@](C)(N)[C@H](O)[C@H](C)O2)Oc2ccc(cc2Cl)[C@H]1O	–	UAMS1	–	–	1 µg/mL
COC(=O)c1cc(-c2cccc(NC(=O)Nc3cccc(Br)c3)c2)on1	broth dilution	ATCC29213	–	–	> 64 µg/mL

SMILES	method	strain	time	notes	MIC
Cc1ccc2nc(-c3ccncc3)[nH]c2c1	broth dilution	ATCC43300 MRSA	–	drug-resistant strain	128 µg/mL
COc1cc(C)c(Cc2cnc(N)nc2N)cc1OC	broth dilution	–	–	–	~16.6 µM
CCCCCCC#Cc1cncc(-c2nnc(SCc3cc([N+](=O)[O-])cc([N+](=O)[O-])c3)n2C)c1	–	MRSA	–	drug-resistant strain	≥ 20 µg/mL
Cn1cc(C2=C(c3cn(C4CCN(Cc5ccccn5)CC4)c4ccccc34)C(=O)NC2=O)c2ccccc21	–	NCTC8325	–	–	> 30 µM
CC1(C)CC[C@]2(C(=O)O)CC[C@]3(C)C(=CC[C@@H]4[C@@]5(C)CC[C@H](O)C(C)(C)[C@@H]5CC[C@]43C)[C@@H]2C1	–	ATCC25904	–	–	256 µg/mL
COC(=O)c1cc(-c2cccc(NC(=O)Nc3ccccc3)c2)on1	broth dilution	ATCC29213	–	–	> 64 µg/mL
CN[C@H](CC(C)C)C(=O)N[C@H]1C(=O)N[C@@H](CC(N)=O)C(=O)N[C@H]2C(=O)N[C@H]3C(=O)N[C@H](C(=O)N[C@H](C(=O)O)c4cc(O)cc(O)c4-c4cc3ccc4O)[C@H](O)c3ccc(c(Cl)c3)Oc3cc2cc(c3O[C@@H]2O[C@H](CO)[C@@H](O)[C@H](O)[C@H]2O[C@H]2C[C@](C)(N)[C@H](O)[C@H](C)O2)Oc2ccc(cc2Cl)[C@H]1O	–	ATCC700699	–	drug-resistant strain	0.39 µg/mL
Cc1ccc2nc(-c3cccc([N+](=O)[O-])c3)[nH]c2c1	broth dilution	ATCC43300 MRSA	–	drug-resistant strain	64 µg/mL
O=C(CCCCC1CCCCC1)CP(=O)(O)O	–	ATCC33591 MRSA	–	drug-resistant strain	> 200 µg/mL
c1ccc(CCOC2CCCc3c2[nH]c2ccccc32)cc1 (stereo not drawn)	broth dilution	VISA	–	–	> 16 µg/mL
CN[C@H](CC(C)C)C(=O)N[C@H]1C(=O)N[C@@H](CC(N)=O)C(=O)N[C@H]2C(=O)N[C@H]3C(=O)N[C@H](C(=O)N[C@H](C(=O)O)c4cc(O)cc(O)c4-c4cc3ccc4O)[C@H](O)c3ccc(c(Cl)c3)Oc3cc2cc(c3O[C@@H]2O[C@H](CO)[C@@H](O)[C@H](O)[C@H]2O[C@H]2C[C@](C)(N)[C@H](O)[C@H](C)O2)Oc2ccc(cc2Cl)[C@H]1O	–	MRSA	–	–	8 µg/mL
COC(=O)c1cc(-c2cccc(NC(=O)Nc3c(C)cccc3C)c2)on1	broth dilution	ATCC29213	–	–	> 64 µg/mL
O=C(Nc1ccc(O)cc1)Nc1ccc(Cl)c(C(F)(F)F)c1	–	NCTC8325	–	–	100 µM
c1cncc(-c2nc3ccccc3[nH]2)c1	broth dilution	ATCC43300 MRSA	–	drug-resistant strain	256 µg/mL
COC(=O)c1cc(-c2cccc(NC(=O)Nc3cccc(Cl)c3Cl)c2)on1	broth dilution	ATCC29213	–	–	8 to 16 µg/mL
Cc1ccc2nc(-c3ccc(Cl)cc3)n(Cc3ccccc3)c2c1	broth dilution	ATCC43300 MRSA	–	drug-resistant strain	8 µg/mL
O=C(CCCCCCCCCCOc1ccccc1)CP(=O)(O)O	–	ATCC33591 MRSA	–	drug-resistant strain	100 µg/mL
C[C@H]1COCCN1c1nc(NCc2cccnc2C(F)(F)F)c2cccnc2n1	broth dilution	MRSA	–	–	128 µg/mL
COc1ccc(-c2nc3ccc(C)cc3[nH]2)cc1O	broth dilution	ATCC43300 MRSA	–	drug-resistant strain	128 µg/mL
CCCCCCCCCCCCCCCC(=O)C(F)(F)P(=O)(O)O	–	ATCC33591 MRSA	–	drug-resistant strain	100 µg/mL
Clc1ccccc1-c1nc2ccccc2[nH]1	broth dilution	ATCC43300 MRSA	–	drug-resistant strain	128 µg/mL
CCCCCCCC/C=C\CCCCCCCCNC(=O)CP(=O)(O)O	–	ATCC33591 MRSA	–	drug-resistant strain	100 µg/mL
